Platelet DG rel: modulates dense granule release in human platelets | human platelet-rich plasma, SFLLRN dense granule ATP release, luminescence | inhibition, %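 (compounds screened at 7.5 µM in platelet-rich plasma)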 | hit rate 0.22% among 300,000 | AID 1663;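 active = mean replicate score, as percent of positive control, at or above 50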
SENP1 FRET inh: blocks the human SENP1 SUMO protease catalytic domain; Q9P0U3; recombinant SENP1 catalytic domain, CyPet-SUMO1-YPet FRET cleavage; inhibition, % at 10 µM; hit rate 0.21% among 360,000; AID 624204;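 active = inhibition at least 30% at 10 µM, raw YFP signal under a set limit, fluorescence ratio 0.5 to 1.5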;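 also: 0% = enzyme with DMSO and 100% = no enzyme wells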
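Assay system – human recombinant His6-tagged SENP1 catalytic domain enzyme · Input – SENP1 enzyme, 20 pM final · Buffer or medium – Tris pH 8 buffer plus EDTA, NaCl, BME, BSA, NP40, catalase · Schedule – 50 min reaction at room temperature · Technique – FRET read of cyan and yellow fluorescence · Control set – no-enzyme wells low, DMSO-plus-enzyme wells high control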
SENP6 inh: blocks the human protease SENP6. hit rate 1.8% among 330,000. Recombinant SENP6 catalytic domain, aminoluciferin luminescence. inhibition, % at 10 µM;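 active = inhibition above about 50% at the single tested dose, limit read from the data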;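 also: plate controls were DMSO wells with enzyme for no effect and DMSO wells lacking enzyme for full effect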
SENP8 block-1: inhibitors of human SENP8 protease; inhibition, % at 10 µM; hit rate 1.2% among 330,000; purified SENP8, Z-RLRGG-aminoluciferin cleavage, luminescence; Q96LD8; in the data active = inhibition above about 50%
Target sequence (Q96LD8 whole entry, looked up): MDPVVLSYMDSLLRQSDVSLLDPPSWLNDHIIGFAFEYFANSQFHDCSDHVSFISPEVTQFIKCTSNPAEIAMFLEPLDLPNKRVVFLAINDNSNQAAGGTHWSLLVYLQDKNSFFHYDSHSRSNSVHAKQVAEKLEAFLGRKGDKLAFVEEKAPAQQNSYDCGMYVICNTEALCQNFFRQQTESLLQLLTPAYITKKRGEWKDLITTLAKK
SENP7 inh: SENP7 protease inhibition; inhibition, % at 5 µM; recombinant SENP7, Z-RLRGG-aminoluciferin luminescence, 40 min; hit rate 1.5% among 330,000;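 active = inhibition above about 50% at the single test dose, limit read from the data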;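 also: plate controls were DMSO with enzyme for no effect and no enzyme buffer wells for full effect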
SENP8 block-2: blocks human SENP8 cleavage of Nedd8 substrate. Q96LD8. recombinant SENP8, Nedd8 substrate fluorescence. inhibition, % at 20 µM. hit rate 0.64% among 360,000. AID 602440; in the data active = inhibition mostly above about 40%, no sharp cut-off; inactive = mostly below about 27%
SENP8 inh conf: confirmation of human SENP8 protease inhibitors; purified SENP8, Nedd8-AMC/pro-Nedd8 cleavage fluorescence, 30 min; shares compounds with SENP8 block-2; hit rate 15% among 1,400; inhibition, % at 25 µM; in the data active = inhibition mostly above about 39%, no sharp cut-off; inactive = mostly below about 34%
* marks the source's active call; other numbers are inactive results; x = no result shown. Hits are enriched below; roughly 2.6% of the tested compounds scored in any of these assays.

SMILES	Platelet DG rel	SENP1 FRET inh	SENP6 inh	SENP8 block-1	SENP7 inh	SENP8 block-2	SENP8 inh conf
Cc1ccc(NC(=O)C(=O)c2c(-c3ccccc3)cc3ccccn23)cc1S(=O)(=O)N1CCOCC1	-1	4	31	14	2	52*	28
CC1=NCCN1CCNC(=O)Nc1ccc(F)cc1	20	-2	-4	9	-5	41*	-1
Cc1cc(O)c(C(C)C)cc1N=Cc1cc([N+](=O)[O-])ccc1O	-17	-1	25	-1	14	73*	21
COC(=O)N/N=C1/C/C(=N\NC(=O)OC)c2ccccc21	-2	2	16	18	15	81*	96*
CCOC(=O)c1nn(-c2ccc(OC)cc2)c(=O)c2c(N)scc12	-6	5	25	3	-6	41*	53*
COCCCN1C(=O)C(=O)/C(=C(/O)c2ccc(S(=O)(=O)N3CCCCC3)cc2)C1c1ccc(O)cc1 (stereo not given)	7	3	18	4	8	45*	12
COc1ccc(/C=N/n2c(=O)[nH]c3c([nH]c4ccc(F)cc43)c2=O)cc1CN1CCCCC1	-3	-2	-18	0	-6	-113	x
O=C(N/N=C/c1ccccn1)c1cccc(S(=O)(=O)N2CCCC2)c1	-2	-1	5	1	-2	45*	16
CC(C)N1C(=O)CCC1C(=O)N1CCCc2ccccc21 (stereo not given)	0	0	1	-1	-3	41*	67*
O=c1oc(CCCO)cc2ccc(Br)cc12	x	1	0	-9	-2	6	x
Cn1c(=O)n(C)c2cc(S(=O)(=O)NCCOCCO)ccc21	5	2	3	-2	-4	12	x
CCCNC(=O)CN(C)C(=O)c1n[nH]c2ccccc12	-1	2	-9	1	5	43*	15
C/C=C/C(=O)Nc1nnc(C2CCCCC2)s1	-39	3	-23	-8	-7	0	x
Cc1c(Cl)cccc1NC(=O)CSC(C)c1nc2ccccc2c(=O)[nH]1 (stereo not given)	9	0	-6	-5	1	27*	2
Cc1ccc(N2C(=O)C3C4C=CC(CC4)C3C2=O)cc1[N+](=O)[O-] (stereo not given)	-1	2	-36	12	-1	4	x
COc1ccc(/C=C/C(=O)c2ccccn2)cc1	21	-89	27	17	15	-22	x
O=C(/C=C/CCc1ccc2c(c1)OCO2)N1CCCCC1	x	2	-8	3	8	57*	0
CC(C)(C)c1ccc(OCC(=O)N2CCN(C=O)CC2)cc1	16	1	7	-8	4	44*	14
COc1ccc2cc(N3CCCC3=O)ccc2c1	x	2	x	x	x	-20	x
COc1ccc(-c2cc(C3CCN(CC(O)C(F)(F)F)CC3)[nH]n2)cc1 (stereo not given)	2	2	-14	-5	6	8	x
COc1cccc(CNC(=O)COC(=O)c2ccc(-c3ccc(O)cc3)cc2)c1	x	1	x	x	x	-372	x
Cc1cc(C(F)F)n2nc(C(=O)O)nc2n1	5	1	-6	-6	-2	5	x
CC(N=Cc1ccccc1O)c1ccccc1 (stereo not given)	-6	-3	-7	-11	-1	14	x
C=CCn1ccc(=NC=C(C#N)C#N)c2ccccc21	-16	-38	4	1	7	45*	21
Cc1ccc(-n2c(=O)c3c(C)c(C)sc3n(Cc3cc(=O)n4ccccc4n3)c2=O)cc1C	-3	-1	-24	-10	-4	-165	x
Cc1cnc(C(=O)Nc2c(-c3ccccc3)[nH][nH]c2=O)cn1	x	6	x	x	x	41*	45*
COc1ccccc1CNC(=O)[C@H](C)NC(=O)C1CCN(C(=O)[C@@H]2CCCN2C(=O)OC(C)(C)C)CC1	-2	-1	1	8	-1	45*	14
